Measurements: ChEMBL document CHEMBL4257543, “Structural optimization and antibacterial evaluation of rhodomyrtosone B analogues against MRSA strains” (Medchemcomm, 2018)
Values after ≈ are worked out from the molar mass of the structure shown. Active and inactive are the calls of the source. The calls are words filed in the database; no cut-off is given here.

Experiments:
Staphylococcus aureus [1] = assay: Antibacterial activity against methicillin-resistant Staphylococcus aureus JCSC 4788 in Balb/c mouse skin infection model assessed as reduction in skin ulcer formation at 40 ug administered as single dose via intradermal route measured 3 to 8 days post-infection; type: functional, organism-based
Summary of the method: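 Female BALB/c mice (18–20 g) injected intradermally in abdominal skin with 0.1 mL of MRSA JCSC 4788 (1×10^8 CFU) mixed with a single 40 μg dose in DMSO; DMSO-vehicle controls. Body weight and lesion size recorded daily for 11 days, ulcers imaged at 3 and 8 days; n = 6, mean ± SD.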

Enterococcus faecium = assay: Antibacterial activity against vancomycin-resistant Enterococcus faecium by micro dilution susceptibility test; type: functional
Summary of the method: (§1)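 Microbroth dilution MIC in Mueller–Hinton broth following CLSI guidelines, vancomycin as positive control; resazurin added as visible growth indicator. Assays run at least in triplicate.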

Shigella dysenteriae = assay: Antibacterial activity against Shigella dysenteriae CMCC 51252 by micro dilution susceptibility test; type: functional; summary of the method: as §1
Staphylococcus aureus [2] = assay: Bactericidal activity against methicillin-resistant Staphylococcus aureus JCSC 4788 assessed as reduction in bacterial growth at 0.5 to 1 times MIC measured within 8 hrs by time kill assay relative to control; type: functional; design: scale not given: the % may be the effect or the level left
Summary of the method: (§2)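 Time-kill per CLSI: overnight MRSA JCSC 4788 adjusted in 0.85% NaCl to 10^6–10^7 CFU mL−1 and exposed to 0.5×, 1×, 2× and 4× MIC at 35 °C, vancomycin as comparator. Viable plate counts at 0.5, 2, 4, 8 and 24 h; two independent experiments.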

SF-268 = assay: Cytotoxicity against human SF268 cells by MTT assay; type: cell-based
Summary of the method: (§3)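 MTT viability assay after 24 h exposure to compound at 1.5625–100 µg mL⁻¹; control cells received DMSO at 0.5% (highest test-well level); IC50 given as mean ± SD of at least triplicate runs.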

Salmonella typhi = assay: Antibacterial activity against Salmonella typhi CMCC 44102 by micro dilution susceptibility test; type: functional, Salmonella enterica subsp. enterica serovar Typhi; conditions: Salmonella enterica; summary of the method: as §1
Bacillus cereus = assay: Antibacterial activity against Bacillus cereus ATCC 10876 by micro dilution susceptibility test; type: functional
Summary of the method: (§4)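 Microbroth dilution MIC in Mueller–Hinton broth following CLSI guidelines, with vancomycin as positive control; assays run at least in triplicate.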

Staphylococcus aureus [3] = assay: Selectivity ratio of MIC for methicillin-resistant Staphylococcus aureus 85/2082 to MIC for methicillin-resistant Staphylococcus aureus JCSC 4788; type: functional
Staphylococcus aureus [4] = assay: Selectivity ratio of MIC for methicillin-resistant Staphylococcus aureus NCTC 10442 to MIC for methicillin-resistant Staphylococcus aureus JCSC 4788; type: functional
Staphylococcus aureus [5] = assay: Selectivity ratio of MIC for methicillin-resistant Staphylococcus aureus JCSC 4744 to MIC for methicillin-resistant Staphylococcus aureus JCSC 4788; type: functional
Staphylococcus aureus [6] = assay: Induction of cytoplasmic membrane hyperpolarization in methicillin-resistant Staphylococcus aureus JCSC 4788 at 1 to 2 times MIC measured after 2 mins by Disc3(5) staining based fluorescence spectrophotometric method; type: functional, organism-based
Summary of the method: (§5)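 Exponential-phase MRSA JCSC 4788 washed and set to OD620 0.1 in 5 mM HEPES pH 7. Cells loaded with 0.4 μM DiSC3(5) plus 100 mM KCl for 20 min at 37 °C with agitation. Compound added at 0.5–8× MIC and fluorescence followed at ex 660/em 670 nm; mean ± SD.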

Staphylococcus aureus [7] = assay: Selectivity ratio of MIC for methicillin-resistant Staphylococcus aureus JCSC 4469 to MIC for methicillin-resistant Staphylococcus aureus JCSC 4788; type: functional
RAW264.7 = assay: Cytotoxicity against mouse RAW264.7 cells by MTT assay; type: cell-based; summary of the method: as §3
Staphylococcus aureus [8] = assay: Antibacterial activity against Staphylococcus aureus CMCC 26003 by micro dilution susceptibility test; type: functional; summary of the method: as §1
Enterococcus faecalis = assay: Antibacterial activity against Enterococcus faecalis ATCC 29212 by micro dilution susceptibility test; type: functional; summary of the method: as §4
Staphylococcus aureus [9] = assay: Antibacterial activity against methicillin-resistant Staphylococcus aureus JCSC 4744 by micro dilution susceptibility test; type: functional; summary of the method: as §1
Staphylococcus aureus [10] = assay: Selectivity ratio of MIC for methicillin-resistant Staphylococcus aureus JCSC 2172 to MIC for methicillin-resistant Staphylococcus aureus JCSC 4788; type: functional
Staphylococcus aureus [11] = assay: Induction of cytoplasmic membrane disruption in methicillin-resistant Staphylococcus aureus JCSC 4788 measured after 3 hrs by SYTOX green dye based fluorescence microscopic analysis; type: functional, organism-based
Summary of the method: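 MRSA JCSC 4788 suspension (OD620 0.4) treated with compound or vancomycin for 3 h, stained with 3 μM SYTOX Green, fixed on glass slides and viewed by fluorescence microscopy at 485 nm excitation.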

Staphylococcus aureus [12] = assay: Antibacterial activity against methicillin-resistant Staphylococcus aureus JCSC 3063 by micro dilution susceptibility test; type: functional; summary of the method: as §1
Staphylococcus aureus [13] = assay: Antibacterial activity against Staphylococcus aureus ATCC 29213 by micro dilution susceptibility test; type: functional; summary of the method: as §1
Escherichia coli = assay: Antibacterial activity against Escherichia coli ATCC 8739 by micro dilution susceptibility test; type: functional; summary of the method: as §4
Staphylococcus aureus [14] = assay: Induction of cytoplasmic membrane depolarization in methicillin-resistant Staphylococcus aureus JCSC 4788 at 0.5 to 2 times MIC measured within 1 min by Disc3(5) staining based fluorescence spectrophotometric method; type: functional, organism-based; summary of the method: as §5
Staphylococcus aureus [15] = assay: Bactericidal activity against methicillin-resistant Staphylococcus aureus JCSC 4788 assessed as bacterial killing at 2 MIC measured within 2 hrs by time kill assay relative to control; type: functional; summary of the method: as §2
[16] = Selectivity ratio of IC50 for human SF268 cells to MIC for methicillin-resistant Staphylococcus aureus JCSC 4788; type: toxicity
Summary of the method: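 Ratio of 24 h MTT cytotoxicity IC50 (compound 1.5625–100 μg mL−1, 0.5% DMSO control) to MIC against MRSA JCSC 4788 from CLSI microbroth dilution in MHB; IC50 values expressed as mean ± SD.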

Question: With `CCCCCCCC(=O)c1c(O)cc(O)c2c1OC1=C(C(=O)C(C)(C)C(=O)C1(C)C)C2CC(C)C` (centres undefined) as the compound, how does the Activity (Staphylococcus aureus [1]) read?
Answer: Active

Question: What about the MIC (Enterococcus faecium) of the same compound?
Answer: 2 µg/mL (≈ 4.13 µM)

Question: What about the MIC (Shigella dysenteriae) of the same compound?
Answer: > 32 µg/mL

Question: What about the Activity (Staphylococcus aureus [2]) of the same compound?
Answer: >90%

Question: And the IC50 (SF-268)?
Answer: 10.2 µg/mL (≈ 20.9 µM)

Question: What about the MIC (Salmonella typhi) of the same compound?
Answer: > 32 µg/mL

Question: And the MIC (Bacillus cereus)?
Answer: 0.5 µg/mL (≈ 1.03 µM)

Question: What about the Selectivity ratio (Staphylococcus aureus [3]) of the same compound?
Answer: 0.5 - 2

Question: What about the Selectivity ratio (Staphylococcus aureus [4]) of the same compound?
Answer: 0.5 - 2

Question: And the Selectivity ratio (Staphylococcus aureus [5])?
Answer: 0.5 - 2

Question: And the Activity (Staphylococcus aureus [6])?
Answer: Active

Question: And the Selectivity ratio (Staphylococcus aureus [7])?
Answer: 0.5 - 2

Question: And the IC50 (RAW264.7)?
Answer: 5.6 µg/mL (≈ 11.6 µM)

Question: What about the MIC (Staphylococcus aureus [8]) of the same compound?
Answer: 0.25 µg/mL (≈ 0.516 µM)

Question: What about the MIC (Enterococcus faecalis) of the same compound?
Answer: 0.25 µg/mL (≈ 0.516 µM)

Question: And the MIC (Staphylococcus aureus [9])?
Answer: 0.125 µg/mL (≈ 0.258 µM)

Question: And the Selectivity ratio (Staphylococcus aureus [10])?
Answer: 0.5 - 2

Question: And the Activity (Staphylococcus aureus [11])?
Answer: Active

Question: What about the MIC (Staphylococcus aureus [12]) of the same compound?
Answer: 0.25 µg/mL (≈ 0.516 µM)

Question: And the MIC (Staphylococcus aureus [13])?
Answer: 0.5 µg/mL (≈ 1.03 µM)

Question: What about the MIC (Escherichia coli) of the same compound?
Answer: > 32 µg/mL

Question: And the Activity (Staphylococcus aureus [14])?
Answer: Active

Question: What about the Activity (Staphylococcus aureus [15]) of the same compound?
Answer: >90%

Question: What about the Selectivity ratio [16] of the same compound?
Answer: 40.6
